Source: article PMC8193639 (Journal of the American Chemical Society, 2021)

Experiments:
ERRγ_179/14-3-3γ = biological target: T1, ERRγ_179/14-3-3γ (Homo sapiens, UniProt P61981); assay: Selectivity panel, FA protein titration; format: binding; details: 100 μM fragment; Cys +1
T1 sequence (P61981 1-247): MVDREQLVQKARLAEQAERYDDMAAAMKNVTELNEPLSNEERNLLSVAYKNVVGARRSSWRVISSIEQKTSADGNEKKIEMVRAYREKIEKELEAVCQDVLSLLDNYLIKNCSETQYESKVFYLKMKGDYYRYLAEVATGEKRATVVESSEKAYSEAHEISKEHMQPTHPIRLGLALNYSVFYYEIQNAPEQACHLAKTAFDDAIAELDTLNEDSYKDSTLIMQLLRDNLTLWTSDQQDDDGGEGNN

C-Raf/14-3-3γ = biological target: T2, C-Raf/14-3-3γ (Homo sapiens, UniProt P61981); assay: Selectivity panel, FA protein titration; format: binding; details: 100 μM fragment; Thr +1
T2 sequence (P61981 1-247): T1 sequence (P61981 1-247)

Abl1pT735/14-3-3γ = assay: Selectivity panel, FA protein titration; format: binding; details: 100 μM fragment; Leu +1
14-3-3γ = biological target: T3, 14-3-3γ (Homo sapiens, UniProt P61981); assay: Thermal shift assay, 14-3-3γ alone; format: binding; details: compound added to 14-3-3γ alone
T3 sequence (P61981 1-247): T1 sequence (P61981 1-247)
Summary of the method: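 Thermal shift assay as an orthogonal check of complex stabilization. Read-out is the 14-3-3γ melting temperature with test compound present. Protein is either alone or with acetylated Pin1 peptide added at 5 or 50 equiv.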

Pin1_72/14-3-3γ complex [1] = biological target: T4, Pin1_72/14-3-3γ complex (Homo sapiens, UniProt P61981); assay: biochemical
TBC1D237/14-3-3γ = biological target: T5, TBC1D237/14-3-3γ (Homo sapiens, UniProt P61981); assay: Selectivity panel, FA protein titration; format: binding; details: 100 μM fragment; Gln +1
T5 sequence (P61981 1-247): T1 sequence (P61981 1-247)

AS160/14-3-3γ complex = assay: Selectivity panel, FA protein titration; format: binding; details: 100 μM fragment; Phe +1
Mypt1_472/14-3-3γ = biological target: T6, Mypt1_472/14-3-3γ (Homo sapiens, UniProt P61981); assay: Selectivity panel, FA protein titration; format: binding; details: 100 μM fragment; Ser +1
T6 sequence (P61981 1-247): T1 sequence (P61981 1-247)

14-3-3/Pin1_72 complex = 14-3-3/Pin1_72 complex (Homo sapiens, UniProt P61981); assay: Cooperativity analysis, 2D FA protein titrations; format: binding
B-Raf_729/14-3-3γ = biological target: T7, B-Raf_729/14-3-3γ (Homo sapiens, UniProt P61981); assay: Selectivity panel, FA protein titration; format: binding; details: 100 μM fragment; Glu +1
T7 sequence (P61981 1-247): T1 sequence (P61981 1-247)

14-3-3/ERα complex = biological target: T8, 14-3-3/ERα complex (Homo sapiens, UniProt P61981); assay: Selectivity panel, FA protein titration; format: binding; details: 100 μM compound; C-terminal phosphorylation motif
T8 sequence (P61981 1-247): T1 sequence (P61981 1-247)

p65pS45/14-3-3γ = assay: Selectivity panel, FA protein titration; format: binding; details: 100 μM fragment; Ile +1
CFTRpS753/14-3-3γ = assay: Selectivity panel, FA protein titration; format: binding; details: 100 μM fragment; Val +1
Pin1_72/14-3-3γ complex [2] = biological target: T4, Pin1_72/14-3-3γ complex; assay: FA protein titration of 14-3-3γ in presence of 100 μM compound; format: binding

O=Cc1ccc(-n2ccnc2-c2ccc(F)cc2F)cc1Br [fragment 28]
SF / complex stabilization (ERRγ_179/14-3-3γ): no significant stabilization
SF / complex stabilization (C-Raf/14-3-3γ): abolishes any stabilizing effect
SF / complex stabilization (Abl1pT735/14-3-3γ): some stabilizing activity
effect on 14-3-3 melting temperature (14-3-3γ): no significant effect
EC50 (Pin1_72/14-3-3γ complex [1]): 79 ± 3 µM
SF / complex stabilization (TBC1D237/14-3-3γ): no significant stabilization
SF / complex stabilization (AS160/14-3-3γ complex): 1.2 to 2.7 fold
SF / complex stabilization (Mypt1_472/14-3-3γ): no significant stabilization
concentration necessary to induce a 2-fold increase in PPI stabilization (14-3-3/Pin1_72 complex): 1 µM
SF / complex stabilization (B-Raf_729/14-3-3γ): no significant stabilization
SF / complex stabilization (14-3-3/ERα complex): not responsive to fragment stabilization
SF / complex stabilization (p65pS45/14-3-3γ): some stabilizing activity
SF / complex stabilization (CFTRpS753/14-3-3γ): some stabilizing activity

Cc1cn(-c2ccc(C=O)cc2)cn1 [fragment 4]
EC50 (Pin1_72/14-3-3γ complex [1]): > 1000 µM

O=Cc1ccc(-n2ccnc2-c2ccccc2)cc1Br [fragment 13]
EC50 (Pin1_72/14-3-3γ complex [1]): 101 ± 6 µM
SF / complex stabilization (AS160/14-3-3γ complex): 1.2 to 2.7 fold
Kd (Pin1_72/14-3-3γ complex [2]): 2.16 ± 0.123 µM
SF (stabilization factor) (Pin1_72/14-3-3γ complex [2]; KD,DMSO/KD,compound, internal DMSO control, 100 μM fragment): 10.8 fold
SF / complex stabilization (14-3-3/ERα complex): not responsive to fragment stabilization

C=CC(C)(C)OC[C@H]1O[C@H](O[C@@H]2C3=C([C@H](C)COC(C)=O)C[C@H](O)[C@]3(C)/C=C3/[C@@H](COC)CC[C@H]3[C@@H](C)[C@H]2O)[C@H](O)[C@@H](OC(C)=O)[C@@H]1O [FCA, fusicoccin A, reference compound]
SF / complex stabilization (14-3-3/ERα complex): 160 fold

O=Cc1ccc(-n2ccnc2-c2cc(Br)ccc2F)cc1Br [fragment 27]
SF / complex stabilization (ERRγ_179/14-3-3γ): no significant stabilization
SF / complex stabilization (C-Raf/14-3-3γ): abolishes any stabilizing effect
SF / complex stabilization (Abl1pT735/14-3-3γ): no significant complex stabilization
effect on 14-3-3 melting temperature (14-3-3γ): no significant effect
EC50 (Pin1_72/14-3-3γ complex [1]): 118 ± 7 µM
SF / complex stabilization (TBC1D237/14-3-3γ): no significant stabilization
SF / complex stabilization (AS160/14-3-3γ complex): 1.2 to 2.7 fold
SF / complex stabilization (Mypt1_472/14-3-3γ): no significant stabilization
SF / complex stabilization (B-Raf_729/14-3-3γ): no significant stabilization
SF / complex stabilization (14-3-3/ERα complex): not responsive to fragment stabilization
SF / complex stabilization (p65pS45/14-3-3γ): no significant complex stabilization
